Experimental data collected from several papers.
Observed: cell growth or viability

O=S(=O)(c1ccc(Cl)cc1)c1nc(-c2ccccc2)oc1S(=O)(=O)c1ccc(Cl)cc1  CC50 (HFF; ATP luminescence): 86.2 µM
CN(C)c1ccc(C(=C2C=CC(=[N+](C)C)C=C2)c2ccc(N(C)C)cc2)cc1  CC50 (J774; ATP luminescence; 72 h): 4.91 µM
O=c1[nH]c2cc(-c3ccc(Cl)cc3)ccc2c(=O)n1O  CC50 (HFF; MTS; 7 days): > 50 µM
Nc1nc(O)c2ncn(COC(CO)CO)c2n1  CC50 (HFF; ATP luminescence): > 150 µM
O=C(CN1C(=O)Cc2c([nH]c3ccc(Br)cc23)-c2ccc(Cl)cc21)NCCN1CCCCC1  CC50 (J774; WST-1; 24 h): ≤ 10 µM
CC1CCCN(S(=O)(=O)c2nc(-c3ccc(Br)cc3)oc2-c2ccc(Cl)cc2)C1 (stereo not drawn)  CC50 (HFF; ATP luminescence): 41.9 µM
O=c1[nH]c2cc(-c3ccccc3)sc2c(=O)n1O  CC50 (HFF; MTS; 7 days): > 50 µM
O=C1Cc2c([nH]c3ccc(Br)cc23)-c2ccc(Cl)cc2N1  CC50 (J774; WST-1; 24 h): > 200 µM
O=c1[nH]c2cc(-c3ccc(Cl)cc3)sc2c(=O)n1O  CC50 (HFF; MTS; 7 days): > 50 µM
NCCNC(=O)CN1C(=O)Cc2c([nH]c3ccc(Br)cc23)-c2ccc(Cl)cc21  CC50 (J774; WST-1; 24 h): ≥ 100 µM
O=c1[nH]c2cc(-c3ccccc3)ccc2c(=O)n1O  CC50 (HFF; MTS; 7 days): 29 µM
Nc1ccn(C[C@@H](CO)OCP(=O)(O)O)c(=O)n1  CC50 (HFF; ATP luminescence; 14 days): 60 µM
